Source: ChEMBL document CHEMBL4699614, “Design, synthesis and biological evaluation of novel osthole-based derivatives as potential neuroprotective agents” (Bioorg Med Chem Lett, 2020)
Active and inactive are the calls of the source.

Key:
RAW264.7 = assay: Inhibition of LPS-induced NO production in mouse RAW264.7 cells assessed as NO production activity at 10 uM by Griess reagent based assay; format: functional
SH-SY5Y [1] = assay: Neuroprotection against H202-induced oxidative stress in human SH-SY5Y cells assessed as increase in cell viability at 10 uM by MTT assay; format: functional
In short: (§1)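 SH-SY5Y cells were given one of two insults: H2O2-induced oxidative stress, with cell viability read by MTT, or oxygen glucose deprivation (OGD)-induced cell damage. Compounds were tested at 10 µM, and the result is expressed as percent neuroprotection.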

SH-SY5Y [2] = assay: Neuroprotective activity against oxygen-glucose deprivation-induced toxicity in human SH-SY5Y cells assessed as increase in cell viability at 10 uM by MTT assay; format: functional; in short: as §1
SH-SY5Y [3] = assay: Neuroprotective activity against human SH-SY5Y cells assessed as Abeta42-induced cytotoxicity at 10 uM by MTT assay; format: functional
SH-SY5Y [4] = assay: Neuroprotection against oxygen-glucose deprivation-induced toxicity in human SH-SY5Y cells assessed as cytoprotection by MTT assay; format: functional, cell-based
In short: (§2)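 SH-SY5Y cells were exposed to H2O2 or to oxygen glucose deprivation (OGD) cytotoxicity. EC50 was defined as the concentration giving 50% protective effect relative to the control group. Values are averages of three independent experiments, given as mean ± SEM.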

SH-SY5Y [5] = assay: Neuroprotection against H202-induced toxicity in human SH-SY5Y cells assessed as cytoprotection by MTT assay; format: functional, cell-based; in short: as §2
SH-SY5Y [6] = assay: Neuroprotective activity against human SH-SY5Y cells assessed as Abeta42-induced cytotoxicity at 1 uM by MTT assay; format: functional
SH-SY5Y [7] = assay: Neuroprotection against H202-induced oxidative stress in human SH-SY5Y cells assessed as increase in cell viability at 1 mM by MTT assay; format: functional
SH-SY5Y [8] = assay: Neuroprotective activity against oxygen-glucose deprivation-induced toxicity in human SH-SY5Y cells assessed as increase in cell viability at 1 mM by MTT assay; format: functional
SH-SY5Y [9] = assay: Neuroprotective activity against human SH-SY5Y cells assessed as Abeta42-induced cytotoxicity at 30 uM by MTT assay; format: functional

| SMILES | Residual NO production (RAW264.7) | Activity (SH-SY5Y [1]) | Activity (SH-SY5Y [2]) | EC50 (SH-SY5Y [4]) | EC50 (SH-SY5Y [5]) | other results |
| --- | --- | --- | --- | --- | --- | --- |
| COc1ccc2c(c1)c(CC(=O)O)c(C)n2C(=O)c1ccc(Cl)cc1 [INDOMETHACIN] | 53.2% |  |  |  |  |  |
| CC(C)=CCc1c(OCC(=O)Nc2ccc(N3CCCC3)cn2)ccc2ccc(=O)oc12 |  | 45.2% | 58.2% |  |  |  |
| CC(C)(O)C1Cc2c(ccc3cc(-c4ccc(F)cc4)c(=O)oc23)O1 (stereo not drawn) |  | 21.3% | 23.5% |  |  |  |
| CC(C)=CCc1c(OCC(=O)N2CCN(C(=O)OC(C)(C)C)CC2)ccc2ccc(=O)oc12 | 62.8% | 45.7% | 64.6% | 3.27 µM | 10.3 µM | inhibition at 10 µM (SH-SY5Y [3]): 61.4%; inhibition at 1 µM (SH-SY5Y [6]): 55.2% |
| CC(C)=CCc1c(OCC(=O)Nc2ccc(N3CCCC3)cc2)ccc2ccc(=O)oc12 | 50.4% | 47.7% | 63.4% | 5.62 µM | 11.9 µM | inhibition at 10 µM (SH-SY5Y [3]): 46.3%; inhibition at 1 µM (SH-SY5Y [6]): 47.8% |
| CC(C)=CCc1c(OCC(=O)N2CCCC2)ccc2ccc(=O)oc12 | 75.4% | 28% | 43.6% | 15.3 µM | 67.3 µM |  |
| CCN1CCN(C(=O)COc2ccc3ccc(=O)oc3c2CC=C(C)C)CC1 | 72.3% | 33.7% | 48% | 12.5 µM | 29.8 µM |  |
| COc1cccc(-c2cc3ccc4c(c3oc2=O)CC(C(C)(C)O)O4)c1 (stereo not drawn) | 73.3% | 31% | 42.8% | 13.3 µM | 30.4 µM |  |
| CC(C)=CCc1c(OCC(=O)Nc2ccc(N3CCNCC3)cn2)ccc2ccc(=O)oc12 |  | 44.5% | 49.4% |  |  |  |
| CC(C)=CCc1c(OCC(=O)Nc2ccc(N3CCCCC3)cn2)ccc2ccc(=O)oc12 |  | 32.7% | 16.8% |  |  |  |
| CC(C)=CCc1c(OCC(=O)N2CCOCC2)ccc2ccc(=O)oc12 | 74.1% | 31.5% | 23.2% | > 100 µM | 27.5 µM |  |
| Cc1ccc(-c2cc3ccc4c(c3oc2=O)CC(C(C)(C)O)O4)cc1 (stereo not drawn) |  | 18.2% |  |  |  |  |
| CC(=O)N[C@@H](CS)C(=O)O [ACETYLCYSTEINE] |  |  |  |  |  | Activity (SH-SY5Y [7]): 37.1%; Activity (SH-SY5Y [8]): 84.3% |
| CC(C)=CCc1c(OCC(=O)Nc2ccc(N3CCNCC3)cc2)ccc2ccc(=O)oc12 |  | 22.5% | 8.4% |  |  |  |
| CC(C)(O)C1Cc2c(ccc3cc(-c4ccccc4F)c(=O)oc23)O1 (stereo not drawn) | 85.2% | 36.5% | 37.2% | 40.1 µM | 32.3 µM |  |
| CC(C)=CCc1c(OCC(=O)N2CCCCC2)ccc2ccc(=O)oc12 |  | 5.5% |  |  |  |  |
| CC(C)=CCc1c(OC(=O)NC2CCCCC2)ccc2ccc(=O)oc12 |  | 13% |  |  |  |  |
| COc1ccc2ccc(=O)oc2c1CC=C(C)C [OSTHOLE] | 85.6% |  | 28.6% | 26.4 µM | 33.3 µM | Activity (SH-SY5Y [9]): 37.1%; Activity (SH-SY5Y [6]): inactive |
| CC(C)=CCc1c(OCC(=O)Nc2ccc(N3CCOCC3)cc2)ccc2ccc(=O)oc12 |  | 39.5% | 13.2% |  |  |  |
| CC(C)=CCc1c(OCC(=O)Nc2ccc(N3CCCCC3)cc2)ccc2ccc(=O)oc12 |  | 12.5% |  |  |  |  |
| CC(C)(O)C1Cc2c(ccc3cc(-c4ccccc4)c(=O)oc23)O1 (stereo not drawn) |  | 19.7% | 23.2% |  |  |  |
| CC(C)(O)C1Cc2c(ccc3cc(-c4cccc(F)c4)c(=O)oc23)O1 (stereo not drawn) | 106.2% | 29% | 41.2% | 18.8 µM | 75.9 µM |  |
| COc1ccc(CNC(=O)Oc2ccc3ccc(=O)oc3c2CC=C(C)C)cc1 | 77.4% | 28.7% | 35% | 23.3 µM | > 100 µM |  |
| CC(C)=CCc1c(OCC(=O)Nc2ccc(N3CCOCC3)cn2)ccc2ccc(=O)oc12 | 80.3% | 43.5% | 51.4% | 9.05 µM | 16.6 µM |  |
| CC(C)=CCc1c(OCC(=O)N2CCNCC2)ccc2ccc(=O)oc12 |  | 29.2% | 28.2% |  |  |  |
